Reference: ChEMBL document CHEMBL1138207, “Engineering of a VPAC2 receptor peptide agonist to impart dipeptidyl peptidase IV stability and enhance in vivo glucose disposal” (J Med Chem, 2006)

Legend:
[1] = target: T1, Pituitary adenylate cyclase-activating polypeptide type I receptor (Homo sapiens, UniProt P41586); experiment: Activity at human PAC1 receptor in CHO cells by measuring cAMP accumulation; format: cell-based
In short: (§1)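 CHO cells transfected with human PAC1, VPAC1 or VPAC2 receptor were incubated with peptide for 15 min at 37 °C. Buffer: HEPES pH 7.4 saline with 1% BSA, bacitracin and 100 µM IBMX as phosphodiesterase inhibitor. cAMP was measured by competitive 125I-cAMP scintillation proximity assay. Curves were fit to a single-site model.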

[2] = target: T2, Vasoactive intestinal polypeptide receptor 1 (Homo sapiens, UniProt P32241); experiment: Activity at human VPAC1 receptor in CHO cells by measuring cAMP accumulation; format: functional, cell-based; in short: as §1
T2 sequence (P32241 whole entry): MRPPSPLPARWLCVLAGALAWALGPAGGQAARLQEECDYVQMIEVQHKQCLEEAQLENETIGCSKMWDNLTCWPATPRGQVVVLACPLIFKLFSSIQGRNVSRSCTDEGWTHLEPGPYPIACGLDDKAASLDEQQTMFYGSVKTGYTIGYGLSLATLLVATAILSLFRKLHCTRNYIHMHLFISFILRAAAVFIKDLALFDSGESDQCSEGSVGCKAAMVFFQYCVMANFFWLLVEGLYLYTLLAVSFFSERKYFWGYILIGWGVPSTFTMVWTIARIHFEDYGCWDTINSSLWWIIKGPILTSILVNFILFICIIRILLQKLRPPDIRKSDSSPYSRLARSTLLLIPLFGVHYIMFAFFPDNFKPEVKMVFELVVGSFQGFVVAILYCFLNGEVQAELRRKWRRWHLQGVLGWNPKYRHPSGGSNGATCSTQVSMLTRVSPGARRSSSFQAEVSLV

[3] = target: T1, Pituitary adenylate cyclase-activating polypeptide type I receptor; experiment: Displacement of [125I]PACAP27 from human PAC1 receptor expressed in CHO cells; format: cell-based
In short: (§2)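 Membranes (10 µg) from CHO cells transfected with human PAC1, VPAC1 or VPAC2 receptor were incubated with 0.1 nM 125I-PACAP27 and competing peptide for 20 min at 37 °C. Buffer: 20 mM HEPES pH 7.4, 0.5% BSA, CaCl2, bacitracin. Reactions were stopped on ice. Bound ligand was collected by filtration on PEI-treated filters and counted by scintillation. Data were fit to a single-site model.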

[4] = target: T2, Vasoactive intestinal polypeptide receptor 1; experiment: Displacement of [125I]PACAP27 from human VPAC1 receptor expressed in CHO cells; format: cell-based; in short: as §2

T1 sequence (P41586 whole entry): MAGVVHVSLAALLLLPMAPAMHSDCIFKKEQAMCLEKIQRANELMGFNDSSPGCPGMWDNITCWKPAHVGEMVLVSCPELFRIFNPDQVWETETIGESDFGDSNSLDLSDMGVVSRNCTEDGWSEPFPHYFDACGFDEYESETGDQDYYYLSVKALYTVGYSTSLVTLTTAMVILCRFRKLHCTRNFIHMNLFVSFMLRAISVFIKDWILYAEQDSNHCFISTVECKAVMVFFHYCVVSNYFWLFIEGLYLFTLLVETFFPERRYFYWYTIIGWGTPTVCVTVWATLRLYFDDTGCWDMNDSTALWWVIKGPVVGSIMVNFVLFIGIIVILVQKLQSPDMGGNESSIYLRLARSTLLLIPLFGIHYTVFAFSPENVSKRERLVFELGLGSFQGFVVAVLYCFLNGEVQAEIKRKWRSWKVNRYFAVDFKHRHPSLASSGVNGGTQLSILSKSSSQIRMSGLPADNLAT

EC50 [1]: 0.13 nM
EC50 [2]: 0.6 nM
IC50 [3]: 3 nM
IC50 [4]: 12 nM
SMILES: CC[C@H](C)[C@H](NC(=O)CNC(=O)[C@H](CC(=O)O)NC(=O)[C@H](CO)NC(=O)[C@@H](N)Cc1cnc[nH]1)C(=O)N[C@@H](Cc1ccccc1)C(=O)N[C@H](C(=O)N[C@@H](CC(=O)O)C(=O)N[C@@H](CO)C(=O)N[C@@H](Cc1ccc(O)cc1)C(=O)N[C@@H](CO)C(=O)N[C@@H](CCCN=C(N)N)C(=O)N[C@@H](Cc1ccc(O)cc1)C(=O)N[C@@H](CCCN=C(N)N)C(=O)N[C@@H](CCCCN)C(=O)N[C@@H](CCC(N)=O)C(=O)N[C@@H](CCSC)C(=O)N[C@@H](C)C(=O)N[C@H](C(=O)N[C@@H](CCCCN)C(=O)N[C@@H](CCCCN)C(=O)N[C@@H](Cc1ccc(O)cc1)C(=O)N[C@@H](CC(C)C)C(=O)N[C@@H](C)C(=O)N[C@@H](C)C(=O)N[C@H](C(=O)N[C@@H](CC(C)C)C(=O)O)C(C)C)C(C)C)[C@@H](C)O
